Results: paper PMC7004075 (Clinical Pharmacology in Drug Development, 2019)

Legend:
patients with T2DM = test: Safety and tolerability; type: in vivo, human; settings: for overall safety and tolerability: patients with T2DM, different dosing conditions
[1] = Plasma insulin tregopil pharmacokinetics, Cohort 2; type: in vivo, human; settings: for plasma insulin tregopil Cmax, mean ± SD / plasma insulin tregopil AUC0-180min, mean ± SD: 30 mg oral
[2] = tested on: plasma glucose in patients with T2DM; test: Plasma glucose pharmacodynamics, Cohort 1; type: in vivo, human
[3] = tested on: plasma glucose in patients with T2DM; test: Plasma glucose pharmacodynamics, Cohort 2; type: in vivo, human
Procedure, shortened: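 Dosing was before each of 2 ADA meals set 4, 5 or 6 h apart and eaten within 30 min. Blood was taken predose and 10–180 min postdose. Baseline-adjusted glucose AUC0‑180min and Cmin were analysed by a mixed-effects model (sequence, period, treatment; patient-within-sequence random).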

[4] = tested on: endogenous glucose production, nonhepatic glucose uptake; settings: peripheral administration at 1.8 pmol/kg/min, preclinical; cited from earlier work
[5] = Cohort 2, 5-hour between-meal interval, afternoon dose
[6] = Cohort 2, 5-hour between-meal interval, morning dose

Substance: insulin tregopil: PEGylated recombinant human insulin with a single methoxy-triethylene-glycol-propionyl unit on the Lys-β29-amino group; oral tablets
- events of hypoglycemia (patients with T2DM; Cohort 1): 4 events
- events of hypoglycemia (patients with T2DM; Cohort 1, 30 minute premeal dosing time group): 3 events
- events of hypoglycemia (patients with T2DM; Cohort 2, all in the afternoon): 5 events
- events of hypoglycemia (patients with T2DM; all cohorts): 43 events
- hypoglycemic events mild in severity (patients with T2DM; all cohorts): 83.7%
- patient discontinuations from the study due to AEs (patients with T2DM; all cohorts): no patient discontinuations
- duration of hypoglycemic symptoms (patients with T2DM; generally): approximately 30 minutes
- overall safety and tolerability (patients with T2DM): safe and well tolerated
- overall safety and tolerability (patients with T2DM; listed as Insulin tregopil): well tolerated
- intersubject variability of plasma insulin tregopil AUC0-180mins ([1]; Cohort 2): 144.0%
- intersubject variability of plasma insulin tregopil Cmax ([1]; Cohort 2): 124.7%
- intrasubject variability of plasma insulin tregopil Cmax ([1]; Cohort 2): 64.7%
- plasma insulin tregopil Cmax, mean ± SD ([1]; Cohort 2, 4-hour between-meal interval, afternoon dose): 6760 ± 7680 µg/mL
- plasma insulin tregopil Cmax, mean ± SD ([1]; Cohort 2, 4-hour between-meal interval, morning dose): 11330 ± 9870 µg/mL
- plasma insulin tregopil AUC0-180min, mean ± SD [1, 5]: 209.27 ± 186.61 mg·min/mL
- plasma insulin tregopil Cmax, mean ± SD [1, 5]: 7139 ± 5691 µg/mL
- plasma insulin tregopil AUC0-180min, mean ± SD [1, 6]: 320.60 ± 196.340 mg·min/mL
- plasma insulin tregopil Cmax, mean ± SD [1, 6]: 10140 ± 5310 µg/mL
- plasma insulin tregopil Cmax, mean ± SD ([1]; Cohort 2, 6-hour between-meal interval, morning dose (first value)): 11320 ± 8730 µg/mL
- 2-hour postprandial glucose (PPG), higher than the premeal levels ([2]; Cohort 1, 10 minute premeal group (placebo 55%)): 36%
- 2-hour postprandial glucose (PPG), higher than the premeal levels ([2]; Cohort 1, 20 minute premeal group (placebo 55%)): 55%
- 2-hour postprandial glucose (PPG), higher than the premeal levels ([2]; Cohort 1, 30 minute premeal group (placebo 55%)): 77%
- duration of glucose-lowering action ([2]; oral, patients with T2DM): approximately 2 hours
- intrasubject variability for the baseline-adjusted PD response Cmin ([3]; Cohort 2, insulin tregopil groups (placebo 9.16%)): 11.61%
- intrasubject variability for the baseline-adjusted PD response AUC0-180mins ([3]; Cohort 2, insulin tregopil groups (placebo 9.17%)): 8.41%

Substance: human insulin: human insulin infused into portal vein or peripherally in preclinical studies
- increase in plasma insulin levels in the peripheral artery [4]: 2 fold
